Screens from PubChem.
Shown are actives, neighbours in structure and some others; about 2.6% of the full set was active somewhere.
SENP6 block – blocks the human protease SENP6; actives 1.8% (n = 330,000); Q9GZR1; Recombinant SENP6 catalytic domain, aminoluciferin luminescence; inhibition, % at 10 µM;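 active = inhibition above about 50% at the single tested dose, limit read from the data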;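 note: plate controls were DMSO wells with enzyme for no effect and DMSO wells lacking enzyme for full effect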
SENP1 inh – inhibitors of human SENP1 SUMO protease catalytic domain | actives 0.21% (n = 360,000) | recombinant SENP1 catalytic domain, CyPet-SUMO1-YPet FRET cleavage | inhibition, % at 10 µM;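 active = inhibition at least 30% at 10 µM, raw YFP signal under a set limit, fluorescence ratio 0.5 to 1.5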;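 note: 0% = enzyme with DMSO and 100% = no enzyme wells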
Target sequence (Q9P0U3 419-644 limits assumed): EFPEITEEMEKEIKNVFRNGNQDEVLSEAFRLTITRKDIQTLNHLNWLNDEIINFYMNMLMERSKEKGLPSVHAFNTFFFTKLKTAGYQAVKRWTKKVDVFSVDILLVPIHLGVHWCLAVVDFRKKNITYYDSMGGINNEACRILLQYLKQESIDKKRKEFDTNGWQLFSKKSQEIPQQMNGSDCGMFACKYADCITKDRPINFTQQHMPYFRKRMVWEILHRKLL
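System: Recombinant human SENP1 catalytic domain, His6-tagged | Incubation: Enzyme reaction for 50 min at room temperature, dark | Medium: Tris pH 8 with BME, BSA, NP40 and catalase | Also added: 25 nM SUMO1 FRET substrate | Compound: 10 µM single point, 0.5% DMSO | Measured by: FRET fluorescence in CFP and YFP emission channels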
Platelet DG rel – platelet dense granule release activity. actives 0.22% (n = 300,000). inhibition, %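 (compounds screened at 7.5 µM in platelet-rich plasma)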. human platelet-rich plasma, SFLLRN dense granule ATP release, luminescence;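 active = mean replicate score, as percent of positive control, at or above 50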
SENP8 block-1 – inhibitors of human SENP8 protease. actives 1.2% (n = 330,000). Q96LD8. purified SENP8, Z-RLRGG-aminoluciferin cleavage, luminescence. inhibition, % at 10 µM; in the data active = inhibition above about 50%
SENP7 inh – inhibitors of human SENP7 protease; Q9BQF6; actives 1.5% (n = 330,000); recombinant SENP7, Z-RLRGG-aminoluciferin luminescence, 40 min; inhibition, % at 5 µM;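 active = inhibition above about 50% at the single test dose, limit read from the data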;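 note: plate controls were DMSO with enzyme for no effect and no enzyme buffer wells for full effect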
Target sequence (Q9BQF6 706-1050 limits assumed): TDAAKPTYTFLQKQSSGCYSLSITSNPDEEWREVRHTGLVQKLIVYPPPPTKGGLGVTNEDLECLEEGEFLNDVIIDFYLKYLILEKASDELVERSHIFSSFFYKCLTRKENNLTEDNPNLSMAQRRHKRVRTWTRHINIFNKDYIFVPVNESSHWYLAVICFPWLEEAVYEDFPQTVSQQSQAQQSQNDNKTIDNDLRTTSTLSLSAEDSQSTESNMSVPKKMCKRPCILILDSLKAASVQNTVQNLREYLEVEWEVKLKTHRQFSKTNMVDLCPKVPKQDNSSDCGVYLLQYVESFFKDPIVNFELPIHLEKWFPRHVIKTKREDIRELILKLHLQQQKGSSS
SENP8 block-2 – blocks human SENP8 cleavage of Nedd8 substrate; Q96LD8; recombinant SENP8, Nedd8 substrate fluorescence; inhibition, % at 20 µM; actives 0.64% (n = 360,000); in the data active = inhibition mostly above about 40%, no sharp cut-off; inactive = mostly below about 27%
SENP8 confirm – human SENP8 inhibition, confirmed; inhibition, % at 12.5 µM; Recombinant SENP8, Z-RLRGG-aminoluciferin luminescence, 60 min; shares compounds with SENP7 inh; actives 40% (n = 6,200);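 active = mean inhibition across replicates above about 50%, limit read from the data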
SENP6 confirm – human SENP6 inhibition, confirmed. shares compounds with SENP7 inh. recombinant SENP6, Z-RLRGG-aminoluciferin luminescence. inhibition, % at 12.5 µM. actives 58% (n = 6,200)
SENP7 conf – human SENP7 inhibition, confirmed. recombinant SENP7, Z-RLRGG-aminoluciferin luminescence, 40 min. shares compounds with SENP7 inh. inhibition, % at 12.5 µM. actives 69% (n = 6,200). AID 488917
Casp3 SENP sel – selectivity test for SENP inhibitors: human caspase-3 inhibition. inhibition, % at 12.5 µM. AID 488918. actives 60% (n = 6,200). shares compounds with SENP7 inh. purified caspase-3, Z-DEVD-aminoluciferin luminescence, 60 min;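 active = mean inhibition above about 50%, limit read from the data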;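 note: plate controls were enzyme with DMSO for no effect and wells without caspase-3 for full effect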
Luc interf – interferes with luciferase luminescence in SENP counter-screen; inhibition, % at 12.5 µM; Pre-incubated SENP8/Z-RLRGG-aminoluciferin, luciferase luminescence interference; AID 488919; actives 39% (n = 6,200); shares compounds with SENP7 inh;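 active = mean inhibition above about 50% when retested at one dose, limit read from the data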;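 note: plate controls were DMSO wells with completed reaction for no effect and substrate without enzyme for full effect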
Active calls of the source: *.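 Rule for the calls, unless noted: active = mean inhibition above about 50% in the one-dose retest (limit read from the data); inactive = the rest.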

`Cn1cccc1/C=C1\SC(=Nc2ccccc2)NC1=O` gave SENP6 block 80*, SENP1 inh -85, Platelet DG rel -38, SENP8 block-1 72*, SENP7 inh 65*, SENP8 block-2 18, SENP8 confirm 44, SENP6 confirm 61*, SENP7 conf 64*, Casp3 SENP sel 63* and Luc interf 27.
For O=C(Nc1ccc(N2CCCC2=O)cc1)c1cccc(F)c1 the results were SENP6 block 81*, SENP1 inh 2, Platelet DG rel 24, SENP8 block-1 72*, SENP7 inh 89*, SENP8 block-2 -4, SENP8 confirm -12, SENP6 confirm 16, SENP7 conf 62*, Casp3 SENP sel 70* and Luc interf 49.
`COc1ccc(CNC(=O)Cn2nc(C)n3cccc3c2=O)cc1` gave SENP6 block -7, SENP1 inh 3, Platelet DG rel 4, SENP8 block-1 6, SENP7 inh -4 and SENP8 block-2 10.
For O=C(Nc1ccc2c(c1)OCCO2)c1cccnc1 the results were SENP6 block -9, SENP1 inh 1, Platelet DG rel 2, SENP8 block-1 -21, SENP7 inh -9 and SENP8 block-2 22.
For O=S(=O)(CCc1nc2ccccc2[nH]1)c1ccc(Cl)cc1 the results were SENP6 block -3, SENP1 inh 0, Platelet DG rel -16, SENP8 block-1 -12, SENP7 inh -1 and SENP8 block-2 30.
For CN(C(=O)c1cc(C(=O)N(C)c2ccccc2)cc([N+](=O)[O-])c1)c1ccccc1 the results were SENP6 block 15, SENP1 inh 0, Platelet DG rel -3, SENP8 block-1 -6, SENP7 inh -3 and SENP8 block-2 31.
`Cc1ccc(S(=O)(=O)CCSc2ccc(C(F)(F)F)cn2)cc1` gave SENP6 block -33, SENP1 inh 0, Platelet DG rel -9, SENP8 block-1 -11, SENP7 inh -2 and SENP8 block-2 18.
Screening Cc1cccc(C)c1NC(=O)C1c2ccccc2OCC(=O)N1CCc1c[nH]c2ccccc12 (stereo not drawn) returned SENP1 inh 1 and SENP8 block-2 14.
Screening COc1cc(/C=C(/C#N)c2nc3ccccc3[nH]2)ccc1OC(=O)c1ccco1 returned SENP6 block 84*, SENP1 inh -18, Platelet DG rel 16, SENP8 block-1 78*, SENP7 inh 70*, SENP8 block-2 -296, SENP8 confirm 52*, SENP6 confirm 70*, SENP7 conf 99*, Casp3 SENP sel 84* and Luc interf 37.
COCc1cc(CN2CCCC(C(=O)Nc3cccc(-n4cnnn4)c3)C2)ccc1OC (stereo not drawn) was read as SENP6 block 6, SENP1 inh 2, Platelet DG rel -15, SENP8 block-1 -5, SENP7 inh 5 and SENP8 block-2 12.
CC(=O)Nc1ccc(NC(=O)CC2Nc3cccc4cccc(c34)NC2=O)cc1 (stereo not drawn) was read as SENP6 block 93*, SENP1 inh -29, Platelet DG rel -22, SENP8 block-1 75*, SENP7 inh 75*, SENP8 block-2 -91, SENP8 confirm -3, SENP6 confirm -2, SENP7 conf 5, Casp3 SENP sel 4 and Luc interf -3.
Screening CC(C)(C)NC(=O)COc1ccc(-c2ccccc2)cc1 returned SENP6 block 51*, SENP1 inh 1, Platelet DG rel 2, SENP8 block-1 -1, SENP7 inh 32, SENP8 block-2 14, SENP8 confirm 36, SENP6 confirm 28, SENP7 conf 62*, Casp3 SENP sel 31 and Luc interf 21.
`NC(=O)c1ccccc1NC(=O)Nc1cccc(Cl)c1` gave SENP6 block 61*, SENP1 inh 1, Platelet DG rel 10, SENP8 block-1 82*, SENP7 inh 92*, SENP8 block-2 -162, SENP8 confirm 86*, SENP6 confirm 87*, SENP7 conf 99*, Casp3 SENP sel 82* and Luc interf 89*.
`COc1cccc(S(=O)(=O)N(C)C[C@H]2OCc3cn(nn3)CCCC(=O)N([C@H](C)CO)C[C@@H]2C)c1` gave SENP1 inh 1 and SENP8 block-2 1.
For Cc1cc(C(=O)Nc2ccc(Br)cc2)cs1 the results were SENP6 block 41, SENP1 inh 3, Platelet DG rel 0, SENP8 block-1 5, SENP7 inh 60*, SENP8 block-2 6, SENP8 confirm 2, SENP6 confirm 22, SENP7 conf 28, Casp3 SENP sel 42 and Luc interf 3.
Screening Cc1ccc(-c2nnc(-c3ccccc3Br)o2)cc1 returned SENP6 block 90*, SENP1 inh 1, Platelet DG rel -4, SENP8 block-1 86*, SENP7 inh 83*, SENP8 block-2 13, SENP8 confirm 7, SENP6 confirm 88*, SENP7 conf 98*, Casp3 SENP sel 74* and Luc interf 76*.
CCCCN1CC[C@H]2C=CC[C@@H](C(=O)Nc3ccc(Cl)cc3Cl)[C@H]2C1=O was read as SENP6 block -23, SENP1 inh 1, Platelet DG rel -8, SENP8 block-1 -7, SENP7 inh 0 and SENP8 block-2 14.
`CCOc1ccc2nc(NC(=O)c3ccc(C)o3)sc2c1` gave SENP6 block 96*, SENP1 inh -4, Platelet DG rel 61*, SENP8 block-1 94*, SENP7 inh 98*, SENP8 block-2 -428, SENP8 confirm 3, SENP6 confirm 95*, SENP7 conf 102*, Casp3 SENP sel 91* and Luc interf 10.
Screening O=C(OCc1nc2ccccc2s1)c1cnccn1 returned SENP6 block -20, SENP1 inh -6, Platelet DG rel 19, SENP8 block-1 -1, SENP7 inh 6 and SENP8 block-2 -5.
CCOC(=O)c1ccc(N2NC(=O)/C(=C/c3ccc(OC(=O)c4ccco4)c(OC)c3)C2=O)cc1 was read as SENP6 block -18, Platelet DG rel 20, SENP8 block-1 -12 and SENP7 inh -1.
`O=C(Nc1ccncc1)Nc1ccc(F)c(Cl)c1` gave SENP6 block -14, SENP1 inh 0, Platelet DG rel 10, SENP8 block-1 -18, SENP7 inh -6 and SENP8 block-2 11.
